Test results as given in publication PMC5365239 (Chemical Science, 2016).

Legend:
OVCAR5 cells = assay: MTS cytotoxicity assay after CuAAC reaction / GSH depletion; format: cell-based, human; settings: low concentration (20 μM) BSO
Procedure, shortened: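 HPG-incorporated OVCAR5 cells were exposed 10 min to CuAAC reaction mixtures. They were then returned to RPMI-1640 for 24 hours before viability was read by MTS assay. For GSH depletion, cells were first held 24 hours in RPMI-1640 containing 20 μM BSO before HPG incorporation.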

cellular GSH = assay: Cellular GSH concentration by LC-ESI-MS/MS after NEM alkylation; format: cell-based, human; settings: OVCAR5, 20 μM BSO
Procedure, shortened: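 Adherent OVCAR5 cells held in RPMI-1640 with 20 μM BSO for 24 hours before HPG incorporation. Cellular GSH was alkylated with NEM and then quantified by LC-ESI-MS/MS.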

[1] = Cu^I-ligand dissociation constant, competition assay with bicinchoninic acid; format: binding; settings: read-out: Dissociation constant (KD) of Cu^I-ligand; BCA competition assay

CCCCS(=N)(=O)CCC(N)C(=O)O (stereo not shown) [BSO, buthionine sulfoximine]
Cytotoxicity of GSH depletion (in words) (OVCAR5 cells): No cytotoxicity
Cellular GSH concentration (cellular GSH; 24 h): 4.9 ± 0.4 µM
Reduction of the cellular GSH level (cellular GSH; 24 hours): 99.7%

N[C@@H](CCC(=O)N[C@@H](CS)C(=O)NCC(=O)O)C(=O)O [GSH, reduced glutathione]
Kd [1]: 0.031 nM
